Our source for the MIC50 and MIC90 values is ChEMBL document CHEMBL1146199, “Daptomycin susceptibility of unusual gram-positive bacteria: comparison of results obtained by the Etest and the broth microdilution method” (2007).

Holding throughout (type): functional
For test [1], the system named is Listeria monocytogenes. Put plainly: Antimicrobial activity against Listeria monocytogenes by broth microdilution method. A digest of the protocol: (§1)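 MIC by CLSI broth microdilution in Mueller-Hinton broth. Daptomycin testing used broth supplemented with calcium at physiological level (50 μg/ml). Vancomycin and linezolid were tested from standard powders. Control strains were S. aureus ATCC 29213 and Enterococcus faecalis 29212.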

Test [2] relates to Pediococcus. Put plainly: Antimicrobial activity against Pediococcus spp. by broth microdilution method. A digest of the protocol:
as §1

For test [3], the system named is Leuconostoc. The test is described as follows: Antimicrobial activity against Leuconostoc spp. by broth microdilution method. In a few lines:
as §1

Test [4] deals with Rhodococcus sp. Put plainly: Antimicrobial activity against Rhodococcus spp. by broth microdilution method. To be noted: Rhodococcus sp. (in: high G+C Gram-positive bacteria). A digest of the protocol:
as §1

The test system of test [5] is Nocardia brasiliensis. Put plainly: Antimicrobial activity against Nocardis brasiliensis by broth microdilution method. A digest of the protocol:
as §1

The subject of test [6] is Nocardia asteroides. Put plainly: Antimicrobial activity against Nocardia asteroides by broth microdilution method. In a few lines:
as §1

For test [7], the system named is Nocardia sp. The test is described as follows: Antimicrobial activity against Nocardia spp. by broth microdilution method. In a few lines:
as §1

Test [8] relates to Listeria monocytogenes. The test is described as follows: Antimicrobial activity against Listeria monocytogenes by Etest. In a few lines:
(§2)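 Daptomycin MIC read from an Etest strip carrying a daptomycin-plus-calcium gradient, run per manufacturer's instructions. Each isolate was compared with its broth microdilution MIC (Mueller-Hinton broth, 50 μg/ml calcium). Agreement was defined as within 1 twofold dilution. Mean log2 difference was tested by one-sample t test.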

Test [9] deals with Pediococcus. The test is described as follows: Antimicrobial activity against Pediococcus spp. by Etest. In a few lines: as §2
The test system of test [10] is Leuconostoc. The test is described as follows: Antimicrobial activity against Leuconostac spp. by Etest. In a few lines:
as §2

The subject of test [11] is Rhodococcus sp. Put plainly: Antimicrobial activity against Rhodococcus spp. by Etest. To be noted: Rhodococcus sp. (in: high G+C Gram-positive bacteria). A digest of the protocol:
as §2

Test [12] relates to Nocardia brasiliensis. Put plainly: Antimicrobial activity against Nocardis brasiliensis by Etest. A digest of the protocol: as §2
Test [13] concerns Nocardia asteroides. The test is described as follows: Antimicrobial activity against Nocardia asteroids by Etest. A digest of the protocol: as §2
Test [14] deals with Nocardia sp. The test is described as follows: Antimicrobial activity against Nocardia spp. by Etest. A digest of the protocol: as §2

≈ marks a conversion by molar mass, not a printed value. A value given as a limit tells only on which side of the number the result lay.

Consider `CC(=O)NC[C@H]1CN(c2ccc(N3CCOCC3)c(F)c2)C(=O)O1` [LINEZOLID], for which the MIC50 in test [1] was found to be 2 µg/mL (≈ 5.93 µM); in [2], 2 µg/mL (≈ 5.93 µM); in [3], 4 µg/mL (≈ 11.9 µM); in [4] it was 1 µg/mL (≈ 2.96 µM); in test [5], 8 µg/mL (≈ 23.7 µM); in test [6], 4 µg/mL (≈ 11.9 µM). The same compound yielded an MIC50 in [7] of 4 µg/mL (≈ 11.9 µM). In addition, the MIC90 turned out to be 2 µg/mL (≈ 5.93 µM) in test [1]; 4 µg/mL (≈ 11.9 µM) in test [2]; 4 µg/mL (≈ 11.9 µM) in test [3]; 2 µg/mL (≈ 5.93 µM) in [4]; 8 µg/mL (≈ 23.7 µM) in [5]; 4 µg/mL (≈ 11.9 µM) in test [6]. In addition, the MIC90 in test [7] stood at 4 µg/mL (≈ 11.9 µM).

As to `CN[C@H](CC(C)C)C(=O)N[C@H]1C(=O)N[C@@H](CC(N)=O)C(=O)N[C@H]2C(=O)N[C@H]3C(=O)N[C@H](C(=O)N[C@H](C(=O)O)c4cc(O)cc(O)c4-c4cc3ccc4O)[C@H](O)c3ccc(c(Cl)c3)Oc3cc2cc(c3O[C@@H]2O[C@H](CO)[C@@H](O)[C@H](O)[C@H]2O[C@H]2C[C@](C)(N)[C@H](O)[C@H](C)O2)Oc2ccc(cc2Cl)[C@H]1O` [VANCOMYCIN], the MIC50 is 1 µg/mL (≈ 0.69 µM) in test [1]; above 64 µg/mL in test [2]; above 64 µg/mL in test [3]; 1 µg/mL (≈ 0.69 µM) in [4]; above 64 µg/mL in test [5]; above 64 µg/mL in test [6]. Moreover, the MIC50 in test [7] is above 64 µg/mL. Besides, the MIC90 in [1] is 1 µg/mL (≈ 0.69 µM); in [2], above 64 µg/mL; in test [3], above 64 µg/mL; in test [4] it was above 64 µg/mL; in test [5], above 64 µg/mL; in test [6], above 64 µg/mL. In test [7], this compound came in with an MIC90 above 64 µg/mL.

As to `CCCCCCCCCC(=O)N[C@@H](Cc1c[nH]c2ccccc12)C(=O)N[C@H](CC(N)=O)C(=O)N[C@@H](CC(=O)O)C(=O)N[C@@H]1C(=O)NCC(=O)N[C@@H](CCCN)C(=O)N[C@@H](CC(=O)O)C(=O)N[C@H](C)C(=O)N[C@@H](CC(=O)O)C(=O)NCC(=O)N[C@H](CO)C(=O)N[C@@H]([C@H](C)CC(=O)O)C(=O)N[C@@H](CC(=O)c2ccccc2N)C(=O)O[C@@H]1C`, the MIC50 in test [1] stood at 4 µg/mL (≈ 2.47 µM); in [8], 3 µg/mL (≈ 1.85 µM); in test [2] it was 0.25 µg/mL (≈ 0.154 µM); in test [9] it was 0.25 µg/mL (≈ 0.154 µM); in [3] it was 0.12 µg/mL (≈ 0.074 µM); in [10] it was 0.25 µg/mL (≈ 0.154 µM). Also, the MIC50 in test [4] is above 64 µg/mL; in test [11], 96 µg/mL (≈ 59.2 µM); in test [5], above 64 µg/mL; in test [12], above 256 µg/mL; in test [6] it was above 64 µg/mL; in [13], above 256 µg/mL. The MIC50 in test [7] is above 64 µg/mL; in [14] it was above 256 µg/mL. In addition, the MIC90 in test [1] was 4 µg/mL (≈ 2.47 µM); in test [8], 4 µg/mL (≈ 2.47 µM); in test [2] it was 0.5 µg/mL (≈ 0.309 µM); in test [9] it was 0.5 µg/mL (≈ 0.309 µM); in [3] it was 0.25 µg/mL (≈ 0.154 µM); in [10], 0.5 µg/mL (≈ 0.309 µM). The MIC90 in test [4] was above 64 µg/mL; in [11] it was above 256 µg/mL; in test [5] it was above 64 µg/mL; in test [12] it was above 256 µg/mL; in [6] it was above 64 µg/mL; in [13], above 256 µg/mL. For the same compound, the MIC90 in test [7] is above 64 µg/mL; in test [14], above 256 µg/mL.
